Assay results taken from ChEMBL document CHEMBL2086248, “Synthesis of some novel 1-(2-naphthyl)-2-(imidazol-1-yl)ethanone oxime ester derivatives and evaluation of their anticonvulsant activity” (Eur J Med Chem, 2012).
The source made the active and inactive calls.

How the values were obtained:
Mus musculus [1] = test: Anticonvulsant activity in mouse assessed as protection against subcutaneous pentylenetetrazole-induced seizures at 300 mg/kg, ip after 4 hrs; assay type: functional, organism-based; design: dose 300 mg/kg
Procedure, shortened: (§1)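 Swiss albino mice (20-24 g) were dosed ip with a suspension in 30% aqueous PEG 400 and challenged 0.5 h or 4 h later. Protection meant no threshold seizure (clonic spasms lasting at least 5 s). Scored as number protected/number tested, one mouse per dose and time.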

Mus musculus [2] = test: Anticonvulsant activity in mouse assessed as protection against maximal electroshock-induced seizures at 300 mg/kg, ip after 4 hrs; assay type: functional, organism-based; design: dose 300 mg/kg
Procedure, shortened: (§2)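 Swiss albino mice (20-24 g) received an ip suspension in 30% aqueous PEG 400 and were tested 0.5 h and 4 h after dosing. Shock was delivered through corneal electrodes from a constant current unit, with 0.9% saline dropped into the eyes first. Protection meant abolition of the hind limb tonic extension. Scored as number protected/number tested, one mouse per dose and time.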

Mus musculus [3] = test: Anticonvulsant activity in mouse assessed as protection against maximal electroshock-induced seizures at 100 mg/kg, ip after 0.5 hrs; assay type: functional, organism-based; design: dose 100 mg/kg; procedure, shortened: as §2
Mus musculus [4] = test: Neurotoxicity in mouse assessed as motor impairment at 300 mg/kg, ip after 4 hrs by rotarod test; assay type: toxicity, organism-based; design: dose 300 mg/kg, route intraperitoneal; conditions: in vivo
Procedure, shortened: (§3)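 Swiss albino mice (20-24 g) were dosed ip with a suspension in 30% aqueous PEG 400 and tested 0.5 h or 4 h later. They were placed on a knurled wooden rod 1 inch in diameter, rotating at 6 rpm. Toxicity meant failure to stay on the rod for at least 1 min in each of three trials. Scored as number toxic/number tested (4 mice at 0.5 h, 2 at 4 h).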

Mus musculus [5] = test: Anticonvulsant activity in mouse assessed as protection against subcutaneous pentylenetetrazole-induced seizures at 30 mg/kg, ip after 4 hrs; assay type: functional, organism-based; design: dose 30 mg/kg; procedure, shortened: as §1
Mus musculus [6] = test: Neurotoxicity in mouse assessed as motor impairment at 30 mg/kg, ip after 4 hrs by rotarod test; assay type: toxicity, organism-based; design: dose 30 mg/kg, route intraperitoneal; conditions: in vivo; procedure, shortened: as §3
Mus musculus [7] = test: Anticonvulsant activity in mouse assessed as protection against maximal electroshock-induced seizures at 30 mg/kg, ip after 0.5 hrs; assay type: functional, organism-based; design: dose 30 mg/kg; procedure, shortened: as §2
Mus musculus [8] = test: Neurotoxicity in mouse assessed as motor impairment at 30 mg/kg, ip after 0.5 hrs by rotarod test; assay type: toxicity, organism-based; design: dose 30 mg/kg, route intraperitoneal; conditions: in vivo; procedure, shortened: as §3
Mus musculus [9] = test: Anticonvulsant activity in mouse assessed as protection against subcutaneous pentylenetetrazole-induced seizures at 300 mg/kg, ip after 0.5 hrs; assay type: functional, organism-based; design: dose 300 mg/kg; procedure, shortened: as §1
Mus musculus [10] = test: Anticonvulsant activity in mouse assessed as protection against maximal electroshock-induced seizures at 30 mg/kg, ip after 4 hrs; assay type: functional, organism-based; design: dose 30 mg/kg; procedure, shortened: as §2
Mus musculus [11] = test: Anticonvulsant activity in mouse assessed as protection against subcutaneous pentylenetetrazole-induced seizures at 100 mg/kg, ip after 4 hrs; assay type: functional, organism-based; design: dose 100 mg/kg; procedure, shortened: as §1
Mus musculus [12] = test: Anticonvulsant activity in mouse assessed as protection against subcutaneous pentylenetetrazole-induced seizures at 100 mg/kg, ip after 0.5 hrs; assay type: functional, organism-based; design: dose 100 mg/kg; procedure, shortened: as §1
Mus musculus [13] = test: Anticonvulsant activity in mouse assessed as protection against maximal electroshock-induced seizures at 100 mg/kg, ip after 4 hrs; assay type: functional, organism-based; design: dose 100 mg/kg; procedure, shortened: as §2
Mus musculus [14] = test: Anticonvulsant activity in mouse assessed as protection against maximal electroshock-induced seizures at 300 mg/kg, ip after 0.5 hrs; assay type: functional, organism-based; design: dose 300 mg/kg; procedure, shortened: as §2
Mus musculus [15] = test: Neurotoxicity in mouse assessed as motor impairment at 100 mg/kg, ip after 4 hrs by rotarod test; assay type: toxicity, organism-based; design: dose 100 mg/kg, route intraperitoneal; conditions: in vivo; procedure, shortened: as §3
Mus musculus [16] = test: Neurotoxicity in mouse assessed as motor impairment at 100 mg/kg, ip after 0.5 hrs by rotarod test; assay type: toxicity, organism-based; design: dose 100 mg/kg, route intraperitoneal; conditions: in vivo; procedure, shortened: as §3
Mus musculus [17] = test: Neurotoxicity in mouse assessed as motor impairment at 300 mg/kg, ip after 0.5 hrs by rotarod test; assay type: toxicity, organism-based; design: dose 300 mg/kg, route intraperitoneal; conditions: in vivo; procedure, shortened: as §3
Mus musculus [18] = test: Anticonvulsant activity in mouse assessed as protection against subcutaneous pentylenetetrazole-induced seizures at 30 mg/kg, ip after 0.5 hrs; assay type: functional, organism-based; design: dose 30 mg/kg; procedure, shortened: as §1

Structure (SMILES) | Activity (Mus musculus [1]) | Activity (Mus musculus [2]) | Activity (Mus musculus [3]) | Activity (Mus musculus [4]) | Activity (Mus musculus [5]) | Activity (Mus musculus [6]) | Activity (Mus musculus [7]) | Activity (Mus musculus [8]) | Activity (Mus musculus [9]) | Activity (Mus musculus [10]) | Activity (Mus musculus [11]) | Activity (Mus musculus [12]) | Activity (Mus musculus [13]) | Activity (Mus musculus [14]) | Activity (Mus musculus [15]) | Activity (Mus musculus [16]) | Activity (Mus musculus [17]) | Activity (Mus musculus [18])
Cl.O=C(O/N=C(\Cn1ccnc1)c1ccc2ccccc2c1)c1ccc(-c2ccccc2)cc1 | inactive | Active | inactive | Non-toxic | inactive | Non-toxic | inactive | Non-toxic | inactive | inactive | inactive | inactive | inactive | inactive | Non-toxic | Non-toxic | Non-toxic | inactive
CCCC(CCC)C(=O)ON=C(Cn1ccnc1)c1ccc2ccccc2c1.Cl (mixture of isomers) | Active | Active | Active | Non-toxic | inactive | Non-toxic | Active | Non-toxic | Active | inactive | inactive | inactive | inactive | Active | Non-toxic | Non-toxic | Non-toxic | inactive
Cc1ccc(C(=O)O/N=C(\Cn2ccnc2)c2ccc3ccccc3c2)cc1 | Active | inactive | Active | Non-toxic | inactive | Non-toxic | inactive | Non-toxic | Active | inactive | inactive | Active | inactive | Active | Non-toxic | Non-toxic | Non-toxic | inactive
COc1cccc(C(=O)O/N=C(\Cn2ccnc2)c2ccc3ccccc3c2)c1 | inactive | inactive | inactive | Non-toxic | inactive | Non-toxic | inactive | Non-toxic | inactive | inactive | inactive | inactive | inactive | Active | Non-toxic | Non-toxic | Non-toxic | inactive
CCC(=O)O/N=C(\Cn1ccnc1)c1ccc2ccccc2c1.Cl | inactive | inactive | Active | Non-toxic | inactive | Non-toxic | inactive | Non-toxic | Active | inactive | inactive | inactive | inactive | Active | Non-toxic | Non-toxic | Non-toxic | inactive
CC(C)CC(=O)O/N=C(\Cn1ccnc1)c1ccc2ccccc2c1.Cl | inactive | Active | Active | Non-toxic | inactive | Non-toxic | inactive | Non-toxic | inactive | inactive | inactive | inactive | Active | Active | Non-toxic | Non-toxic | Non-toxic | inactive
O=C(O/N=C(\Cn1ccnc1)c1ccc2ccccc2c1)c1cccc([N+](=O)[O-])c1 | inactive | Active | inactive | Non-toxic | inactive | Non-toxic | inactive | Non-toxic | inactive | inactive | inactive | inactive | inactive | inactive | Non-toxic | Non-toxic | Non-toxic | inactive
COc1ccc(C(=O)O/N=C(\Cn2ccnc2)c2ccc3ccccc3c2)cc1 | inactive | inactive | inactive | Non-toxic | inactive | Non-toxic | inactive | Non-toxic | Active | inactive | inactive | inactive | inactive | inactive | Non-toxic | Non-toxic | Non-toxic | inactive
CCCCCC(=O)O/N=C(\Cn1ccnc1)c1ccc2ccccc2c1.Cl | inactive | inactive | inactive | Non-toxic | inactive | Non-toxic | inactive | Non-toxic | inactive | inactive | inactive | inactive | inactive | inactive | Non-toxic | Non-toxic | Non-toxic | inactive
O=C(O/N=C(\Cn1ccnc1)c1ccc2ccccc2c1)c1ccccc1Cl | inactive | inactive | Active | Non-toxic | inactive | Non-toxic | inactive | Non-toxic | inactive | inactive | inactive | inactive | inactive | Active | Non-toxic | Non-toxic | Non-toxic | inactive
O=C(O/N=C(\Cn1ccnc1)c1ccc2ccccc2c1)c1ccccc1 | Active | Active | Active | Non-toxic | inactive | Non-toxic | inactive | Non-toxic | inactive | Active | inactive | inactive | Active | Active | Non-toxic | Non-toxic | Non-toxic | inactive
Cc1cccc(C(=O)O/N=C(\Cn2ccnc2)c2ccc3ccccc3c2)c1 | Active | inactive | inactive | Non-toxic | inactive | Non-toxic | inactive | Non-toxic | Active | inactive | inactive | inactive | inactive | inactive | Non-toxic | Non-toxic | Non-toxic | inactive
